Laboratory results from publication PMC5598529 (Toxicology Reports, 2014).

The molecules below were run on Caco-2 cell monolayer (assay: Phenol red diffusion). Conditions: 1-25 μM, day 10, vs control.
Type: cell-based, human
Procedure, shortened: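 Monolayers were grown on collagen-coated Transwells (2.5 × 10^5 cells/well) for 4 days. Then 1, 5, 10 or 25 μM test compound or 0.1% DMSO was added to both compartments in 4% FBS medium, renewed every 2 days. At day 10, phenol red medium was placed apically and phenol red-free medium basolaterally. Apical-to-basolateral diffusion over 4 h was read at 560 nm and expressed as percent diffusion.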
In the case of `CC1(C)[C@H](C(=O)O[C@H](C#N)c2cccc(Oc3ccccc3)c2)[C@@H]1/C=C(\Cl)C(F)(F)F` (racemic) [LCT, lambda-cyhalothrin], the “Apparent permeability (J10) (phenol red diffusion), direction of effect” value is reported as “decrease of membrane permeability”.
For `CC1(C)[C@H](C(=O)O[C@H](C#N)c2cccc(Oc3ccccc3)c2)[C@@H]1C=C(Br)Br` [DTM, deltamethrin], the “Apparent permeability (J10) (phenol red diffusion), direction of effect” value was “decrease of membrane permeability”.

The molecules below were run on Caco-2 cells (assay: Detection of apoptosis and necrosis by Hoechst 33342 and PI staining). Conditions: 25 μM, 48 h; ratio of percentage of necrotic cells in treated versus untreated cells.
Type: cell-based, human
Procedure, shortened: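 Cells were seeded at 1.25 × 10^5/well. After 20 h they received 25 μM test compound, alone or as an equimolar mixture, for 48 h. They were stained with Hoechst 33342 (5 μg/ml) plus PI (1 μg/ml) for 30 min at 37 °C in the dark, then washed. Normal, apoptotic and necrotic cells were counted in four random fields per well. Three independent experiments, each in triplicate.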
With `CC1(C)[C@H](C(=O)O[C@H](C#N)c2cccc(Oc3ccccc3)c2)[C@@H]1C=C(Br)Br` [DTM, deltamethrin] the “Percent of necrosis in treated vs control cells” value was 2.7.

Each molecule was assayed on Caco-2 cells (assay: Intracellular ROS). Conditions: 6 h exposure, 25 or 100 μM, vs control, p < 0.05.
Type: cell-based, human
Procedure, shortened: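 Cells were plated at 5 × 10^4/well and grown 48 h in 10% FBS medium, then washed with PBS. They were exposed for 6 h at 37 °C to 25 or 100 μM test compound in HBSS containing 5 μM H2-DCFDA; controls had 0.025% DMSO. After PBS washes, fluorescence was read at ex 485/em 530 nm.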
For `CC1(C)[C@H](C(=O)O[C@H](C#N)c2cccc(Oc3ccccc3)c2)[C@@H]1C=C(Br)Br` [DTM, deltamethrin], the “H2O2 production, direction of effect” value was “strongest effect”.

Same assay, conditions: 6 h exposure, p < 0.05
In the case of `CC1(C)[C@H](C(=O)O[C@H](C#N)c2cccc(Oc3ccccc3)c2)[C@@H]1/C=C(\Cl)C(F)(F)F` (racemic) [LCT, lambda-cyhalothrin], the “H2O2 production, concentration given for the effect” value is reported as 100 µM.
With `CC1(C)[C@H](C(=O)O[C@H](C#N)c2cccc(Oc3ccccc3)c2)[C@@H]1C=C(Br)Br` [DTM, deltamethrin] the “H2O2 production, concentration given for the effect” value was 25 µM.

These molecules were tested on Caco-2 cell monolayer (assay: Transepithelial electrical resistance). Conditions: 1-25 μM, 10 days, vs control.
Type: cell-based, human
Procedure, shortened: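 Caco-2 were grown on collagen-coated Transwells (2.5 × 10^5 cells/well) for 4 days. They were then exposed apically and basolaterally to 1, 5, 10 or 25 μM test compound or 0.1% DMSO, renewed every 2 days. Resistance was measured at days 0, 3, 7 and 10 and expressed in Ω cm2. Mean ± SEM of 3 independent experiments, each in triplicate.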
`CC1(C)[C@H](C(=O)O[C@H](C#N)c2cccc(Oc3ccccc3)c2)[C@@H]1/C=C(\Cl)C(F)(F)F` (racemic) [LCT, lambda-cyhalothrin] was tested, and the “TEER (J10), direction of effect” value was “significant increase”.
With `CC1(C)[C@H](C(=O)O[C@H](C#N)c2cccc(Oc3ccccc3)c2)[C@@H]1C=C(Br)Br` [DTM, deltamethrin] the “TEER (J10), direction of effect” value was “significant increase”.

Same assay, conditions: day 10
In the case of `CC1(C)[C@H](C(=O)O[C@H](C#N)c2cccc(Oc3ccccc3)c2)[C@@H]1/C=C(\Cl)C(F)(F)F` (racemic) [LCT, lambda-cyhalothrin], the “TEER (J10), concentration given for the effect” value is reported as 25 µM.
For `CC1(C)[C@H](C(=O)O[C@H](C#N)c2cccc(Oc3ccccc3)c2)[C@@H]1C=C(Br)Br` [DTM, deltamethrin], the “TEER (J10), concentration given for the effect” value was 10 µM.

Each molecule was assayed on Alkaline phosphatase activity in Caco-2 cells (assay: Alkaline phosphatase assay for cell differentiation). Conditions: 1-25 μM, 10 days, vs control, p < 0.01.
Type: cell-based, human
Procedure, shortened: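 Caco-2 seeded at 1.125 × 10^5 cells/well and treated next day with 1, 5, 10 or 25 μM of test compound, or 0.1% DMSO vehicle, for 10 days in 4% FBS medium, renewed every 48 h. Cells were scraped into cold 50 mM Tris pH 7.5 and needle-homogenised. Lysate ALP hydrolysed pNPP over 30 min at pH 10.4, 37 °C; p-nitrophenol read at 405 nm, per mg protein, as % of control.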
In the case of `CC1(C)[C@H](C(=O)O[C@H](C#N)c2cccc(Oc3ccccc3)c2)[C@@H]1/C=C(\Cl)C(F)(F)F` (racemic) [LCT, lambda-cyhalothrin], the “ALP activity (J10), direction of effect” value is reported as “increased its activity”.
With `CC1(C)[C@H](C(=O)O[C@H](C#N)c2cccc(Oc3ccccc3)c2)[C@@H]1C=C(Br)Br` [DTM, deltamethrin] the “ALP activity (J10), direction of effect” value was “increased its activity”.

Same assay, conditions: day 10, p < 0.01
With `CC1(C)[C@H](C(=O)O[C@H](C#N)c2cccc(Oc3ccccc3)c2)[C@@H]1/C=C(\Cl)C(F)(F)F` (racemic) [LCT, lambda-cyhalothrin] the “ALP activity (J10), concentration given for the effect” value was 1 µM.
In the case of `CC1(C)[C@H](C(=O)O[C@H](C#N)c2cccc(Oc3ccccc3)c2)[C@@H]1C=C(Br)Br` [DTM, deltamethrin], the “ALP activity (J10), concentration given for the effect” value is reported as 1 µM.

What follows are molecules tested on Caco-2 cells (assay: MTT cell viability assay). Conditions: appeared later (J7).
Type: cell-based, human
Procedure, shortened: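 Caco-2 (passage 25–39) were seeded at 5 × 10^4/well. After 20 h they received 0.1–100 μM test compound, alone or as an equimolar mixture, in 4% FBS medium, renewed every 48 h, for 3, 7 and 10 days. MTT (0.5 mg/ml in RPMI) was added for 4 h at 37 °C and stopped with SDS/NaOH. Absorbance was read at 570/690 nm as % of DMSO control; EC50 was taken from the dose–response curve. Three experiments, each in quadruplicate.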
`CC1(C)[C@H](C(=O)O[C@H](C#N)c2cccc(Oc3ccccc3)c2)[C@@H]1/C=C(\Cl)C(F)(F)F` (racemic) [LCT, lambda-cyhalothrin] was tested, and the “concentration at which impact on viability appeared” value was 1 µM.
With `CC1(C)[C@H](C(=O)O[C@H](C#N)c2cccc(Oc3ccccc3)c2)[C@@H]1C=C(Br)Br` [DTM, deltamethrin] the “concentration at which impact on viability appeared” value was 8 µM.

Same assay, conditions: day 10, p < 0.05
For `CC1(C)[C@H](C(=O)O[C@H](C#N)c2cccc(Oc3ccccc3)c2)[C@@H]1/C=C(\Cl)C(F)(F)F` (racemic) [LCT, lambda-cyhalothrin], the “Cell viability (J10), concentration given for the effect” value was 1 µM.
With `CC1(C)[C@H](C(=O)O[C@H](C#N)c2cccc(Oc3ccccc3)c2)[C@@H]1C=C(Br)Br` [DTM, deltamethrin] the “Cell viability (J10), concentration given for the effect” value was 8 µM.

What follows are molecules tested on phospho-Akt (Ser473) in Caco-2 cells (assay: Western blot analysis of Akt). Conditions: 25 μM, compared to control.
Type: cell-based, human
Procedure, shortened: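 Cells at 1.5 × 10^5/well were exposed 20 h after seeding to 25 μM of each test compound or the mixture for 10 days. Lysis was in RIPA with protease and phosphatase inhibitors. 25 μg protein was resolved by SDS-PAGE and blotted to nitrocellulose. Blots were probed overnight at 4 °C with anti-phospho-Akt Ser473 (1/2000) and anti-Akt1/2/3 (1/1000), then detected with 800 nm infrared-dye secondaries and quantified by relative fluorescence. Three independent experiments.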
In the case of `CC1(C)[C@H](C(=O)O[C@H](C#N)c2cccc(Oc3ccccc3)c2)[C@@H]1/C=C(\Cl)C(F)(F)F` (racemic) [LCT, lambda-cyhalothrin], the “level of phospho-Akt (Ser473)” value is reported as “greatest impact”.

The molecules below were run on catalase (CAT) activity in Caco-2 cells (assay: Antioxidant enzyme assay: catalase). Conditions: 10 days, 1, 5, 10 and 25 μM, vs control.
Type: cell-based, human
Procedure, shortened: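 Cells at 1.5 × 10^5/well were exposed next day to 1–25 μM test compound or vehicle, renewed every 48 h. At day 10 they were sonicated in 50 mM phosphate pH 7 with 1 mM EDTA. Catalase was measured in the 105,000 × g (1 h, 4 °C) supernatant as H2O2 decomposition followed at 240 nm for 30 s. Specific activity is given as % of control.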
For `CC1(C)[C@H](C(=O)O[C@H](C#N)c2cccc(Oc3ccccc3)c2)[C@@H]1/C=C(\Cl)C(F)(F)F` (racemic) [LCT, lambda-cyhalothrin], the CAT activity was “increase”.
In the case of `CC1(C)[C@H](C(=O)O[C@H](C#N)c2cccc(Oc3ccccc3)c2)[C@@H]1C=C(Br)Br` [DTM, deltamethrin], the CAT activity is reported as “increase”.

The molecules below were run on Caco-2 cells (assay: Lipid peroxidation measurement). Conditions: 48 h exposure, p < 0.01.
Type: cell-based, human
Procedure, shortened: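 Cells were seeded at 1.25 × 10^5/well and exposed for 48 h to 25 or 100 μM test compound. Culture medium was mixed with HCl and TBA buffer, heated 10 min at 95 °C, ice-cooled and extracted with n-butanol. Absorbance was read at 532 nm. MDA equivalents were calculated from a TMOP calibration curve.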
In the case of `CC1(C)[C@H](C(=O)O[C@H](C#N)c2cccc(Oc3ccccc3)c2)[C@@H]1/C=C(\Cl)C(F)(F)F` (racemic) [LCT, lambda-cyhalothrin], the “Lipid peroxidation, concentration given for the effect” value is reported as 100 µM.
With `CC1(C)[C@H](C(=O)O[C@H](C#N)c2cccc(Oc3ccccc3)c2)[C@@H]1C=C(Br)Br` [DTM, deltamethrin] the “Lipid peroxidation, concentration given for the effect” value was 100 µM.
